IDH1 R132H inh = blocks human IDH1 R132H reductase activity; O75874; 70,000 compounds, 0.18% hits; inhibition, % at 10 µM; AID 624101; diaphorase/resazurin fluorescence, 60 min; in the data active = inhibition above about 34%; inconclusive = no clear call, values can overlap the other calls; inactive = below about 11%;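 note: 0% = DMSO and 100% = no enzyme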
Target sequence (O75874 whole entry R132H): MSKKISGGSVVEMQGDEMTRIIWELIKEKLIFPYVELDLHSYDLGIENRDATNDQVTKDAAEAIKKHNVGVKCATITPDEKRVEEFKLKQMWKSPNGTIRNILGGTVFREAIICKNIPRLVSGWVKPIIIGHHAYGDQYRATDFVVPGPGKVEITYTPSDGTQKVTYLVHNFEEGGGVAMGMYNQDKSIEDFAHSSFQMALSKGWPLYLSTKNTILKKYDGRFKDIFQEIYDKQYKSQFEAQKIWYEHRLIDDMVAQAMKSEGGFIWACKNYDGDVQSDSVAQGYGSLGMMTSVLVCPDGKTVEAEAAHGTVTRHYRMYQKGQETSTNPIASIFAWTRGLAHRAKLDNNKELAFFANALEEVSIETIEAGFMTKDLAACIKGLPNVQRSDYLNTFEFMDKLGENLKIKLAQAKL
GASC1 inh = KDM4C (human) demethylase inhibition; Q9H3R0; GST-KDM4C 2-372, H3K9me3 peptide, LANCE TR-FRET; inhibition, % at 12.5 µM; 96,000 compounds, 0.15% hits;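 active = mean replicate inhibition above about 25%, with at least 55% of replicates also reaching it, limit read from the data, passing the limit was not always enough; inconclusive = only one of those two conditions met; inactive = neither condition met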
Target sequence (Q9H3R0 2-372 limits assumed): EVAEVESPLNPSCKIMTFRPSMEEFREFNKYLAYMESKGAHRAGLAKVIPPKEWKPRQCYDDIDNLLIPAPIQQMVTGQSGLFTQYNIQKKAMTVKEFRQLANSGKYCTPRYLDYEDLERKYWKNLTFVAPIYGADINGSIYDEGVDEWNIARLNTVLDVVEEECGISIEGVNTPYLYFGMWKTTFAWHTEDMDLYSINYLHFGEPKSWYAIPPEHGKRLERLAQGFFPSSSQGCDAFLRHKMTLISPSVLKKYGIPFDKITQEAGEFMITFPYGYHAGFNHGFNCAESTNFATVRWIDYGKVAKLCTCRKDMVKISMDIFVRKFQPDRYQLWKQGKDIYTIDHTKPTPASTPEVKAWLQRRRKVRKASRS
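Test system – GST-tagged GASC-1 (JMJD2C) catalytic fragment, aa 2-372 · Medium – HEPES buffer, pH 7.5, plus ascorbate · Reagent – H3K9me3 peptide with Fe(II)/2OG · Compound – one test concentration per compound · Timing – 30 min reaction, 60 min detection, RT · Technique – TR-FRET with Eu antibody and ULight streptavidin, EDTA stop · Read-out basis – inhibition from TR-FRET ratio decrease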
Pf Dd2 growth = blocks growth of Plasmodium falciparum Dd2 parasites; P. falciparum Dd2 growth, SYBR Green, 72 h; active compounds read low; activity change, % at 10 µM; 94,000 compounds, 2.3% hits; AID 1159554; in the data active = activity change below about -80%; inconclusive = no clear call, values can overlap the other calls
T cruzi growth-1 = T. cruzi proliferation inhibition | 77,000 compounds, 5.9% hits | inhibition, % at 8.34 µM | T. cruzi beta-gal in NIH3T3, GalScreen luminescence, 90 h;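 active = mean inhibition above about 93%, with at least 55% of replicates each passing it, limit read from the data, passing the limit was not always enough; inconclusive = only one of those two conditions holds; inactive = neither condition holds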
T cruzi growth-2 = Trypanosoma cruzi proliferation inhibition | shares compounds with T cruzi growth-1 | T. cruzi beta-gal in NIH3T3, GalScreen luminescence, 90 h | inhibition, % at 8.35 µM | 5,600 compounds, 72% hits | AID 651739;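 active = mean replicate inhibition above about 95% and at least 55% of replicates individually reaching it, limit read from the data; inconclusive = only one of the two criteria is met; inactive = neither criterion is met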
T cruzi growth-3 = blocks T. cruzi growth in NIH3T3 host cells. 5,600 compounds, 21% hits. T. cruzi beta-gal in NIH3T3, GalScreen luminescence, 90 h. inhibition, % at 2.09 µM. shares compounds with T cruzi growth-1. AID 651740;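 active = mean inhibition above about 95%, with at least 55% of replicates also reaching it, limit read from the data; inconclusive = meets just one of the two conditions; inactive = meets neither condition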;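 note: plate controls were neutral control median for no effect and positive control median for full effect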
3T3 cytotox = cytotoxicity in mouse NIH/3T3 fibroblasts. shares compounds with T cruzi growth-1. NIH/3T3 viability, CellTiter-Glo ATP luminescence, 90 h. cytotoxicity (signal decrease), % at 8.35 µM. 5,600 compounds, 14% hits. AID 651742;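 active = mean signal decrease across replicates above about 35% based on untreated-well scatter, with enough replicates individually passing, limit read from the data; inconclusive = no rule stated though some were filed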;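 note: 0% = median of neutral control wells and 100% = median of positive control wells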
NIH3T3 tox 2 = cytotoxicity in mouse NIH/3T3 fibroblasts. AID 651744. inhibition, % at 24.9 µM. 5,600 compounds, 56% hits. shares compounds with T cruzi growth-1. NIH/3T3 viability, CellTiter-Glo ATP luminescence, 90 h;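 active = mean loss of cell viability signal at or above a set limit, and enough replicates individually reaching it; inconclusive = meets only the mean limit or only the replicate share; inactive = meets neither condition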;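 note: 0% = median of neutral control wells and 100% = median of positive control wells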
* hit, by the source's call; ? = inconclusive; / = no result shown; + = active, no number. This is a sample that favours compounds with a hit; in the whole collection about 5.9% have one here.

SMILES | IDH1 R132H inh | GASC1 inh | Pf Dd2 growth | T cruzi growth-1 | T cruzi growth-2 | T cruzi growth-3 | 3T3 cytotox | NIH3T3 tox 2
C[C@@H]1CCCCO[C@@H](CN(C)C(=O)CCC(F)(F)F)[C@H](C)CN([C@@H](C)CO)C(=O)c2cc(NS(=O)(=O)c3cccs3)ccc2O1 | -0.8 | 4.8 | 4.2 | 33.9 | / | / | / | /
O=C(c1ccncc1)N1CCCCN2[C@@H](CO)[C@H](c3ccc(C#Cc4ccccn4)cc3)[C@@H]2C1 | / | 0.9 | -3.9 | 105.3* | ? | 15.1 | 1.5 | 3.2
C[C@@H]1CN([C@@H](C)CO)C(=O)c2cc(NC(=O)c3ccncc3)ccc2O[C@@H](C)CCCCO[C@@H]1CN(C)C(=O)CCCN(C)C | -2.5 | 2.8 | 16.4 | -12.3 | / | / | / | /
CC(C)CC#Cc1ccc2c(c1)O[C@@H](CN(C)CC1CCOCC1)[C@@H](C)CN([C@H](C)CO)S2(=O)=O | / | -2.2 | -53.6 | 118.3* | 108.5* | 90.9 | 16.2 | 104.1*
C[C@@H]1CN([C@H](C)CO)C(=O)CCCn2nncc2CO[C@@H]1CN(C)C(=O)CCC(F)(F)F | / | -2.6 | -4.3 | 16.4 | / | / | / | /
N#Cc1ccc(-c2ccc3c(c2)[C@@H]2[C@@H](CCN2Cc2ccc4c(c2)OCO4)[C@@H](CO)N3)cc1 | / | 0.2 | -63.1 | 101.2* | 105.1* | 102.1* | 29.9 | 105.9*
COc1cccc(S(=O)(=O)N(C)C[C@@H]2Oc3ncc(-c4cccc(C(=O)N(C)C)c4)cc3C(=O)N([C@@H](C)CO)C[C@H]2C)c1 | -30.7 | -0.8 | -65.5 | 7.9 | / | / | / | /
C[C@H](CO)N1C[C@H](C)[C@@H](CN(C)Cc2ccc(Cl)c(Cl)c2)Oc2ccc(NC(=O)Nc3cccc4ccccc34)cc2C1=O | / | -0.5 | -20.2 | 93.2 | / | / | / | /
C[C@H](CO)N1C[C@H](C)[C@@H](CN(C)Cc2ccc(-c3ccccc3)cc2)Oc2ccc(NC(=O)C3CCCCC3)cc2C1=O | / | -0.9 | -3.6 | 41.5 | / | / | / | /
CCCN1C[C@@H](C)[C@H](OC)CN(C)C(=O)c2cc(NS(=O)(=O)c3ccccc3)ccc2OC[C@@H]1C | 0.1 | 3.1 | -4.6 | -11.7 | / | / | / | /
C[C@@H]1CN([C@H](C)CO)C(=O)c2ccccc2-c2ccccc2CO[C@@H]1CN(C)C(=O)Cc1ccccc1 | -1.0 | 0.9 | 0.2 | 102.5* | 20.7 | -52.9 | -1.6 | 10.7
O=C(Nc1ccccc1Cl)N1C[C@H]2[C@@H](c3ccccc31)[C@H](CO)N2Cc1ccccc1 | / | -2.1 | -9.2 | 99.7* | 82.2 | 8.2 | -7.0 | 11.8
O=C(Nc1ccc(C(F)(F)F)cc1)Nc1ccc2c(c1)[C@H]1C[C@@H](CC(=O)N3CCc4ccccc4C3)O[C@H](CO)[C@H]1O2 | 0.3 | -2.5 | -49.0 | ? | 89.3 | 111.6* | 31.0 | 39.5*
COc1ccc(C#Cc2ccc([C@H]3[C@H]4CN(C(=O)c5ccncc5)CCCCN4[C@H]3CO)cc2)cc1 | / | -0.2 | 3.4 | 104.8* | 63.6 | -18.0 | 50.0* | 53.8*
CS(=O)(=O)Nc1ccc2c(c1)[C@@H]1C[C@H](CC(=O)NC3CCCC3)O[C@@H](CO)[C@@H]1O2 | -3.0 | -0.5 | 25.5 | -13.4 | / | / | / | /
CNC[C@H]1Oc2ccc(NC(=O)CCN3CCOCC3)cc2CC(=O)N([C@H](C)CO)C[C@H]1C | 2.1 | 0.0 | 8.8 | 26.4 | / | / | / | /
CN(C)C(=O)c1ccc(-c2ccc([C@H]3[C@@H](CO)N4CCCCN(C(=O)C5CCC5)C[C@H]34)cc2)cc1 | / | / | 7.4 | 113.3* | 96.5* | ? | -11.0 | 11.7
O=C(Nc1cc(F)ccc1F)N1CCCCN2[C@@H](CO)[C@H](c3ccc(-c4cccnc4)cc3)[C@@H]2C1 | / | 1.1 | -12.1 | ? | 97.3* | 33.7 | 0.3 | 14.4
CN(C)C(=O)c1cccc(-c2ccc3c(c2)[C@H]2[C@H](CCN2C(=O)C2CC2)[C@H](CO)N3)c1 | / | 1.4 | -7.4 | 99.1* | 105.2* | 70.6 | -18.7 | -6.4
C[C@@H]1CCCCO[C@H](CN(C)Cc2ccc(C(F)(F)F)cc2)[C@H](C)CN([C@@H](C)CO)C(=O)c2cc(NC(=O)Nc3ccc(F)cc3)ccc2O1 | / | -0.3 | -79.6 | 99.7* | ? | 116.9* | 17.6 | 29.7*
C[C@H](O)C#Cc1ccc([C@H]2[C@H]3CN(C(=O)c4cccc(F)c4)CCCCN3[C@H]2CO)cc1 | / | -0.5 | 27.1 | 102.4* | ? | 22.8 | 11.4 | 28.2*
OC[C@@H]1[C@H](c2ccc(/C=C/c3ccccc3)cc2)[C@H]2CN(CCC(F)(F)F)CCCCN12 | / | / | -74.7 | 101.5* | 79.4 | 106.8* | 73.1* | 105.2*
O=C(C[C@@H]1CC[C@@H]2[C@H](COC[C@@H](O)CN2Cc2cccc(C(F)(F)F)c2)O1)NCc1ccccc1 | / | -0.8 | 7.3 | 33.7 | / | / | / | /
CC(C)CC#Cc1ccc2c(c1)O[C@H](CN(C)Cc1ccccn1)[C@@H](C)CN([C@H](C)CO)S2(=O)=O | -0.6 | 1.6 | -56.7 | 124.4* | 106.4* | 93.8 | 22.3 | 106.1*
Cc1ccc(S(=O)(=O)Nc2ccc3c(c2)C(=O)N([C@H](C)CO)C[C@H](C)[C@@H](CN(C)CC2CCCCC2)OCCCC[C@H](C)O3)cc1 | / | 0.5 | -37.6 | 47.7 | / | / | / | /
SMILES | IDH1 R132H inh | GASC1 inh | Pf Dd2 growth | T cruzi growth-1 | T cruzi growth-2 | T cruzi growth-3 | 3T3 cytotox | NIH3T3 tox 2
CCCNC(=O)Nc1ccc2c(c1)OC[C@@H](C)N(Cc1ccccc1)C[C@H](C)[C@H](OC)CN(C)C2=O | 0.1 | 1.4 | -65.2 | 72.5 | / | / | / | /
C[C@H](CO)N1C[C@H](C)[C@H](CN(C)C(=O)C2CCCCC2)OCCCC[C@H](C)Oc2ccc(NC(=O)c3ccncc3)cc2C1=O | 3.8 | 0.0 | 53.5 | 18.2 | / | / | / | /
C[C@@H]1CN([C@H](C)CO)S(=O)(=O)c2ccc(-c3cccc(F)c3)cc2O[C@H]1CN(C)C(=O)c1cccc(F)c1 | -14.8 | -1.2 | -57.4 | 82.7 | / | / | / | /
COc1ccc(CN(C)C[C@@H]2Oc3ccc(NS(=O)(=O)c4cccs4)cc3C(=O)N([C@H](C)CO)C[C@H]2C)cc1 | 1.1 | 0.9 | 15.6 | 2.4 | / | / | / | /
O=C(Nc1cc(F)ccc1F)N1CCCCN2[C@H](CO)[C@H](c3ccc(-c4ccncc4)cc3)[C@@H]2C1 | / | -1.6 | 11.7 | 75.6 | / | / | / | /
O=C(C1CCC1)N1CCCCN2[C@H](CO)[C@H](c3ccc(-c4ccncc4)cc3)[C@H]2C1 | / | -1.4 | 3.5 | 101.0* | 92.3 | 82.0 | -13.5 | -13.4
C[C@H]1CN([C@@H](C)CO)S(=O)(=O)c2ccc(C#Cc3ccccn3)cc2O[C@H]1CN(C)Cc1ccccc1 | 0.1 | -2.4 | -63.4 | 112.5* | 108.7* | 75.8 | 16.7 | 26.1
